Assay outcomes as filed in PubChem.
Thrombin inh: inhibitors of human thrombin | P00734 | alpha-thrombin, Boc-VPR-AMC fluorogenic substrate cleavage | inhibition, % at 5 µM | 0.26% of 220,000 active;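 active = inhibition at or above 40%; inactive = inhibition below 40%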;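 also: 0% = enzyme with no compound and 100% = wells without enzyme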
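Material: human alpha-thrombin protein; Also added: Boc-VPR-AMC substrate, 15 µM final; Timing: enzyme reaction carried out at room temperature; Signal: fluorescence, ex 355 nm, em 460 nm; Measure: % inhibition of thrombin; Controls: enzyme without compound as high, wells lacking enzyme as low.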
FXIa inh: factor XIa (human) inhibition; P03951; purified FXIa, Boc-Glu-Ala-Arg-AMC fluorogenic substrate; inhibition, % at 5 µM; 0.14% of 220,000 active;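 active = inhibition of at least 40%; inactive = inhibition below 40%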;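 also: fluorescence of freed AMC excited at 355 nm; 0% = enzyme without compound and 100% = no enzyme blank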
EP2 mod: modulators of human EP2 prostaglandin E2 receptor; P43116; EP2-expressing cells, cAMP HTRF FRET, PGE2 co-stimulation; induction, % at 25 µM; 0.83% of 260,000 active;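 active = compounds whose cAMP rise, as percent of the full-agonist control response, exceeds 60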;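 also: rat C6 glioma line stably carrying human EP2 under a CMV promoter; the protocol text gives 20 µM as final concentration; 100% = response of wells given 1 µM PGE2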
FXIIa inh: factor XIIa (human) inhibition | purified FXIIa, Boc-QGR-AMC fluorogenic substrate, 2 h | inhibition, % at 5 µM | 0.3% of 220,000 active | P00748; in the data active = inhibition above about 40%;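 also: 0% = enzyme with no compound and 100% = blank without enzyme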
EP2 antag: inhibitors of human EP2 prostaglandin E2 receptor; inhibition, % at 25 µM; AID 1422; 0.52% of 260,000 active; C6 glioma cells expressing human EP2, cAMP TR-FRET; cells stimulated with saturating PGE2;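 active = percent inhibition above 40 after rounding to a whole number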;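 also: rat C6 glioma host cells with rolipram phosphodiesterase inhibitor present; the protocol text gives 20 µM as final concentration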
KLK5 inh: inhibitors of human kallikrein 5 | Q9Y337 | inhibition, % at 5 µM | 0.59% of 210,000 active | recombinant hK5, fluorogenic AMC substrate cleavage | AID 873;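 active = inhibition of 40% or more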;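 also: 0% = enzyme controls without compound and 100% = no-enzyme blanks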
Target sequence (Q9Y337 67-293 limits assumed): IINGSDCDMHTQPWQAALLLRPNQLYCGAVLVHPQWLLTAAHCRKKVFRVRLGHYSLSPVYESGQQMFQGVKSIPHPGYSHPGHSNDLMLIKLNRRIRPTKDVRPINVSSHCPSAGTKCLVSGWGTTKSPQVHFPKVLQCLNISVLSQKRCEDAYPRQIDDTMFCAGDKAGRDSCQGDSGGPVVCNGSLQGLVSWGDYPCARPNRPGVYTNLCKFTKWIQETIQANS
EP2 confirm: human EP2 receptor cAMP induction, negative in counter-screens. shares compounds with EP2 mod. C6 glioma EP2 cells, cAMP HTRF induction; plus low (about EC15) PGE2 agonist. calls only at 20 µM (by protocol). 47% of 1,300 active. AID 1080;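 active = cAMP induction above 50% in the main assay while under 30% in all four parallel counter assays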;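 also: rat C6 glioma cells stably expressing human EP2 receptor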
The depositor's hits bear a star. The list is not random: actives were taken first. Their share in the collection is about 2.1%.

For Cc1cnn(-c2nc(-c3ccccc3)cc(-c3ccccc3)n2)c1 the results were Thrombin inh -8.9, FXIa inh 11.8, EP2 mod 66.6*, FXIIa inh 13.9, EP2 antag 4.8, KLK5 inh 5.2 and EP2 confirm active.
For COc1ccc(Br)cc1C1Nc2ccccc2C2C=CCC21 (stereo unspecified) the results were EP2 mod 52.7 and EP2 antag 11.4.
Screening COCCn1c(SCC(=O)NCCc2ccccc2)nnc1-c1ccco1 returned Thrombin inh -9.6, FXIa inh -0.4, EP2 mod 66.6*, FXIIa inh 15.4, EP2 antag 4.8, KLK5 inh -16.7 and EP2 confirm inactive.
`Cc1cc(N)c2cc(NC(=O)Nc3ccc4nc(C)cc(N)c4c3)ccc2n1` gave EP2 mod 61.5*, EP2 antag 48.7* and EP2 confirm inactive.
Screening CN1CCN(c2nc(-c3cccnc3)nc3ccccc23)CC1 returned Thrombin inh 3.2, FXIa inh 3.4, EP2 mod 7.3, FXIIa inh 11.0, EP2 antag 11.1 and KLK5 inh -8.3.
Screening CC[N+]1(CCOc2ccc(C34CC5CC(CC(C5)C3)C4)cc2)CCCCC1 returned EP2 mod -22.4 and EP2 antag 7.9.
`O=C(C(c1ccccc1)c1ccccc1)N1CCCc2ccccc21` gave Thrombin inh -1.6, FXIa inh 6.6, EP2 mod 78.1*, FXIIa inh 10.0, EP2 antag 17.3, KLK5 inh -4.5 and EP2 confirm active.
For COc1ccc(S(=O)(=O)N2C3CCC2CC(O)(c2ccccn2)C3)cc1 (stereo unspecified) the results were EP2 mod -20.8.
For Cc1cc(-c2sccc2C)nc(-n2cccc2)n1 the results were Thrombin inh 0.5, FXIa inh 1.3, EP2 mod 74.5*, FXIIa inh 13.8, EP2 antag 5.3, KLK5 inh 1.5 and EP2 confirm active.
For Cc1ccc(C(C(=O)NC2CCCCC2)N(Cc2cccnc2)C(=O)Cc2c[nH]c3ccccc23)cc1 (stereo unspecified) the results were EP2 mod 17.9 and EP2 antag 9.1.
COc1cccc2cc(-c3nc4c(s3)CCc3ccccc3-4)c(=O)oc12 was read as EP2 mod 37.5 and EP2 antag 17.4.
`CCOC(=O)c1c(-c2cccs2)csc1N` gave Thrombin inh 7.9, FXIa inh 6.8, EP2 mod 54.7, FXIIa inh 20.8, EP2 antag 10.0 and KLK5 inh 21.1.
Screening Cc1nn(Cc2ccc(C(=O)NN)cc2)c(C)c1Cl returned Thrombin inh 2.9, FXIa inh 5.4, EP2 mod -29.9, FXIIa inh 11.9, EP2 antag 12.0 and KLK5 inh 2.6.
For Cc1cccc(Oc2nc(-c3ccccn3)nc3ccccc23)c1 the results were Thrombin inh 4.9, FXIa inh 6.1, EP2 mod 47.2, FXIIa inh 16.0, EP2 antag 13.0 and KLK5 inh -3.6.
`Cc1ccc(-n2cc(-c3ccccc3)c3c(N4CCOCC4)ncnc32)cc1` gave Thrombin inh -8.0, FXIa inh -1.9, EP2 mod 69.0*, FXIIa inh 0.4, EP2 antag 11.9, KLK5 inh -3.7 and EP2 confirm inactive.
Cc1ccccc1C1C2=C(CC(C)(C)CC2=O)N(CC(=O)O)C2=C1C(=O)CC(C)(C)C2 was read as EP2 mod -22.7 and EP2 antag 14.7.
`CCc1nc(N2CCC(C)CC2)c2oc3ccccc3c2n1` gave Thrombin inh 6.6, FXIa inh -2.2, EP2 mod 70.0*, FXIIa inh 14.8, EP2 antag 5.5, KLK5 inh -14.5 and EP2 confirm inactive.
